In ChEMBL document CHEMBL1137162, “The development of novel inhibitors of tumor necrosis factor-alpha (TNF-alpha) production based on substituted [5,5]-bicyclic pyrazolones” (Bioorg Med Chem Lett, 2004):

What follows are compounds tested on Rattus norvegicus (assay: Percent reduction in joint damage as compared to the control at 25 mg/Kg).
Type: functional
How it was run: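 Rat iodoacetate osteoarthritis model; groups of 15 animals dosed orally BID (~every 12 h) for 7 days at 25 mg/kg or vehicle (2.5 mL/kg). Sacrifice on day 22; left joint disarticulated, fixed in 10% formalin 24–48 h, tibial cartilage surface imaged by image analysis. Joint damage expressed as % reduction versus vehicle; significance at P < 0.05.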
In the case of COCC(C)Nc1nccc(-c2c(-c3ccc(F)cc3)c(=O)n3n2CC(OC)C3)n1 (racemic), the Reduction is reported as 28%.
For C[C@H](Nc1nccc(-c2c(-c3ccc(F)cc3)c(=O)n3n2CC2(C3)OCCO2)n1)C(C)(C)O, the Reduction was 18%.
For COC[C@H](C)Nc1nccc(-c2c(-c3ccc(F)cc3)c(=O)n3n2CC2(C3)OCCO2)n1, the Reduction was 17%.
With C[C@H](Nc1nccc(-c2c(-c3ccc(F)cc3)c(=O)n3n2CC2(C3)OCCO2)n1)c1ccccc1 the Reduction was 27%.

What follows are compounds tested on THP-1 (assay: inhibitory potency against human Tumor necrosis factor, alpha production in THP-1cells).
Type: functional, cell-based
How it was run: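 Human monocytic THP-1 cells (2.0 × 10^5/well), duplicate cultures, preincubated 15 min with or without inhibitor over a concentration range, then stimulated with LPS (2 μg/mL). TNF-α released measured by ELISA 4 h after stimulation; cell viability after the 4 h incubation checked by MTS assay.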
For O=c1c(-c2ccc(F)cc2)c(-c2ccnc(NCc3ccc(F)cc3)n2)n2n1CC1(C2)OCCO1, the IC50 was 290 nM.
In the case of O=c1c(-c2ccc(F)cc2)c(-c2ccnc(NCc3cccnc3)n2)n2n1CC1(C2)OCCO1, the IC50 is reported as 427 nM.
O=c1c(-c2ccc(F)cc2)c(-c2ccnc(NCc3ccncc3)n2)n2n1CC1(C2)OCCO1 gave an IC50 of 1000 nM.
For O=c1c(-c2ccc(F)cc2)c(-c2ccnc(Oc3ccccc3)n2)n2n1CC1(C2)OCCCO1, the IC50 was 69 nM.
COCC(C)Nc1nccc(-c2c(-c3ccc(F)cc3)c(=O)n3n2CC(OC)C3)n1 (single isomer, unassigned) showed an IC50 of 20 nM.
Compound C[C@@H](Nc1nccc(-c2c(-c3ccc(F)cc3)c(=O)n3n2CC(O)C3)n1)c1ccccc1 (stereo partly drawn) has an IC50 of 5 nM.
COCC(C)Nc1nccc(-c2c(-c3ccc(F)cc3)c(=O)n3n2CC(OC)C3)n1 (racemic) gave an IC50 of 15 nM.
With C[C@H](Nc1nccc(-c2c(-c3ccc(F)cc3)c(=O)n3n2CC2(C3)OCCO2)n1)C(C)(C)O the IC50 was 9 nM.
With O=c1c(-c2ccc(F)cc2)c(-c2ccnc(NCc3cccc(C(F)(F)F)c3)n2)n2n1CC1(C2)OCCO1 the IC50 was 197 nM.
Work on O=c1c(-c2ccc(F)cc2)c(-c2ccnc(NCc3ccccc3)n2)n2n1CC1(C2)OCCCO1 yielded an IC50 of 31 nM.
O=c1c(-c2ccc(F)cc2)c(-c2ccnc(NCc3cccc(F)c3)n2)n2n1CC1(C2)OCCO1 was tested, and the IC50 was 13 nM.
COC[C@H](C)Nc1nccc(-c2c(-c3ccc(F)cc3)c(=O)n3n2CC2(C3)OCCO2)n1 gave an IC50 of 36 nM.
O=c1c(-c2ccc(F)cc2)c(-c2ccnc(Oc3ccccc3)n2)n2n1CC(N1CCCCC1)C2 (stereo not drawn) was tested, and the IC50 was 297 nM.
O=c1c(-c2ccc(F)cc2)c(-c2ccnc(NCc3ccccn3)n2)n2n1CC1(C2)OCCO1 was tested, and the IC50 was 148 nM.
With COC[C@H](C)Nc1nccc(-c2c(-c3ccc(F)cc3)c(=O)n3n2CC(OC)C3)n1 (stereo partly drawn) the IC50 was 13 nM.
Work on O=c1c(-c2ccc(F)cc2)c(-c2ccnc(Oc3ccccc3)n2)n2n1CC1(C2)OCCO1 yielded an IC50 of 38 nM.
In the case of CN(C)C1Cn2c(-c3ccnc(Oc4ccccc4)n3)c(-c3ccc(F)cc3)c(=O)n2C1 (stereo not drawn), the IC50 is reported as 177 nM.
C[C@H](Nc1nccc(-c2c(-c3ccc(F)cc3)c(=O)n3n2CC2(C3)OCCCO2)n1)c1ccccc1 showed an IC50 of 12 nM.
In the case of C[C@H](Nc1nccc(-c2c(-c3ccc(F)cc3)c(=O)n3n2CC2(C3)OCCO2)n1)c1ccccc1, the IC50 is reported as 2 nM.
O=c1c(-c2ccc(F)cc2)c(-c2ccnc(NCc3ccc(C(F)(F)F)cc3)n2)n2n1CC1(C2)OCCO1 showed an IC50 of 1000 nM.
Cc1ccc(CNc2nccc(-c3c(-c4ccc(F)cc4)c(=O)n4n3CC3(C4)OCCO3)n2)cc1 was tested, and the IC50 was 293 nM.
O=c1c(-c2ccc(F)cc2)c(-c2ccnc(Oc3ccccc3)n2)n2n1CC(N1CCNCC1)C2 (stereo not drawn) gave an IC50 of 500 nM.
Cc1cccc(CNc2nccc(-c3c(-c4ccc(F)cc4)c(=O)n4n3CC3(C4)OCCO3)n2)c1 showed an IC50 of 40 nM.
Work on COC[C@H](C)Nc1nccc(-c2c(-c3ccc(F)cc3)c(=O)n3n2CC2(C3)OCCCO2)n1 yielded an IC50 of 36 nM.
Nc1ccccc1CNc1nccc(-c2c(-c3ccc(F)cc3)c(=O)n3n2CC2(C3)OCCO2)n1 gave an IC50 of 101 nM.
Compound O=c1c(-c2ccc(F)cc2)c(-c2ccnc(NCc3ccccc3F)n2)n2n1CC1(C2)OCCO1 has an IC50 of 8 nM.
O=c1c(-c2ccc(F)cc2)c(-c2ccnc(Oc3ccccc3)n2)n2n1CC(N1CCOCC1)C2 (stereo not drawn) was tested, and the IC50 was 313 nM.
For COC(=O)OC1Cn2c(-c3ccnc(Oc4ccccc4)n3)c(-c3ccc(F)cc3)c(=O)n2C1 (stereo not drawn), the IC50 was 181 nM.
In the case of O=c1c(-c2ccc(F)cc2)c(-c2ccnc(NCc3ccccc3)n2)n2n1CC1(C2)OCCO1, the IC50 is reported as 11 nM.
Compound Nc1ccc(CNc2nccc(-c3c(-c4ccc(F)cc4)c(=O)n4n3CC3(C4)OCCO3)n2)cc1 has an IC50 of 161 nM.
Cc1ccccc1CNc1nccc(-c2c(-c3ccc(F)cc3)c(=O)n3n2CC2(C3)OCCO2)n1 was tested, and the IC50 was 19 nM.
With O=c1c(-c2ccc(F)cc2)c(-c2ccnc(NCc3ccccc3C(F)(F)F)n2)n2n1CC1(C2)OCCO1 the IC50 was 17 nM.
O=c1c(-c2ccc(F)cc2)c(-c2ccnc(NCc3ccc(F)cc3)n2)n2n1CC1(C2)OCCCO1 showed an IC50 of 630 nM.
O=c1c(-c2ccc(F)cc2)c(-c2ccnc(Oc3ccccc3)n2)n2n1CC(N1CCCC1)C2 (stereo not drawn) was tested, and the IC50 was 327 nM.
